Common to all, as to format: functional
In experiment [1] the test system is Human immunodeficiency virus 1. Nature of the experiment: Effective dose required for 50% inhibition of HIV-1 antigen production in MT-4 cultures.
The test system of experiment [2] is MT4. Nature of the experiment: Selectivity index is the ratio between CD50 and IC50 values of the compound. An outline of the steps: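 Selectivity index calculated as CD50 (MTT, uninfected MT-4 cells) divided by ED50 (HIV-1 antigen ELISA, infected MT-4 cultures). Each value is the mean of three independent determinations.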
The subject of experiment [3] is MT4. As to the kind of experiment: Cytotoxic dose required to reduce the proliferation of normal uninfected MT-4 cells by 50%. Conditions: Homo sapiens, read-out: CD50 (the source's name). An outline of the steps: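 Cytotoxicity scored as concentration-dependent inhibition of proliferation of uninfected MT-4 cells by MTT assay. Cells grown in RPMI 1640 + 10% heat-inactivated FCS. CD50 is the mean of three independent determinations.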

In experiment [1], `C=CCSc1nc(O)c(CC)c(Cc2ccccc2)n1` yielded an ED50 of 1.5 µM. Moreover, the SI in experiment [2] was over 67. Besides, in experiment [3], the CC50 was over 100 µM.
For `CCc1c(Cc2cc(C)cc(C)c2)n2c(nc1=O)SCC2OCCO` (configuration not stated) the same measures were 19 µM, over 5 and over 100 µM.
For `CCOC1CSc2nc(=O)c(CC)c(Cc3ccccc3)n21` (configuration not stated) the same measures were 46 µM, over 2 and over 100 µM.
For `CCc1c(Cc2cc(C)cc(C)c2)n2c(nc1=O)SCC2CBr` (configuration not stated) the same measures were 2.8 µM, 16 and 46 µM.
In the case of `CCc1c(Cc2cc(C)cc(C)c2)n2c(nc1=O)SCC2OC` (configuration not stated), the ED50 in experiment [1] was 3 µM. The SI in experiment [2] was over 33. Also, the CC50 in experiment [3] was over 100 µM.
For `CCc1c(O)nc(SCC2OCCO2)nc1Cc1cc(C)cc(C)c1` the same measures were 3 µM, 12 and 37 µM.
For `COC(CSc1nc(O)c(C(C)C)c(Cc2ccccc2)n1)OC` the same measures were 4 µM, 8 and 32 µM.
For `Cc1cn([C@H]2C[C@H](N=[N+]=[N-])[C@@H](CO)O2)c(=O)[nH]c1=O` [ZIDOVUDINE] the same measures were 0.04 µM, 1300 and 52 µM.
For `CCOC(CSc1nc(O)c(CC)c(Cc2cc(C)cc(C)c2)n1)OCC`, the ED50 in experiment [1] was 21 µM. For the same compound, in experiment [2], the SI is on record as over 5. In addition, the CC50 in experiment [3] is over 100 µM.
The compound `C=CCSc1nc(O)c(CC)c(Cc2cc(C)cc(C)c2)n1` came in with an ED50 in experiment [1] of 2 µM. Also, in experiment [2], the SI was found to be 34. For the same compound, the CC50 in experiment [3] was 68 µM.
For `CCc1c(Cc2ccccc2)n2c(nc1=O)SCC2OC` (configuration not stated) the same measures were 36 µM, over 3 and over 100 µM.
With `CCOCn1c(Cc2ccccc2)c(C(C)C)c(=O)[nH]c1=O` [EMIVIRINE], the ED50 in experiment [1] was found to be 0.005 µM. Also, in experiment [2], the SI was found to be 28000.
As for `CCOC1CSc2nc(=O)c(CC)c(Cc3cc(C)cc(C)c3)n21` (configuration not stated), the ED50 in experiment [1] worked out at 0.7 µM. For the same compound, in experiment [2], the SI is over 140. In experiment [3], the CC50 is over 100 µM.
For `CCOC1CSc2nc(=O)c(C(C)C)c(Cc3ccccc3)n21` (configuration not stated) the same measures were 100 µM, over 1 and over 100 µM.
For `CCc1c(O)nc(SCC(OC)OC)nc1Cc1cccc2ccccc12` the same measures were 32 µM, over 3 and over 100 µM.
For `C=CCSc1nc(O)c(C(C)C)c(Cc2ccccc2)n1` the same measures were 1.5 µM, over 67 and over 100 µM.
